PGE2 EP2 inh: human EP2 receptor antagonists, primary screen, TR-FRET cAMP, C6 glioma cells. Prostaglandin E2 receptor EP2 subtype (Homo sapiens), P43116. C6 glioma cells expressing human EP2; cells stimulated with saturating PGE2. inhibition, % at 25 µM. 260,000 compounds, 0.52% hits;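 active = percent inhibition above 40 after rounding to a whole number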;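 also: rat C6 glioma host cells with rolipram phosphodiesterase inhibitor present; the protocol text gives 20 µM as final concentration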
PfGluPho inh: PfG6PD enzyme inhibitors, primary screen, biochemical, fluorescence intensity, uHTS | glucose-6-phosphate dehydrogenase-6-phosphogluconolactonase (Plasmodium falciparum 3D7) | PfGluPho enzyme, NADPH resazurin-diaphorase fluorescence | inhibition, % at 20 µM | 350,000 compounds, 0.78% hits | AID 504690, 2011;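 active = inhibition reaching at least a set limit at 20 µM in the primary screen, cut at about 59% in these data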
TbHK1 inh: Trypanosoma brucei hexokinase 1 inhibitors, primary screen, biochemical, G6PDH-coupled NADH absorbance, MLSCN library. hexokinase 1 [Trypanosoma brucei]. recombinant TbHK1, G6PDH-coupled NADH A340. inhibition, % at 10 µM. 220,000 compounds, 0.11% hits;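 active = inhibition of 50% or more in the single-dose primary screen; inactive = inhibition below 50%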
PHOSPHO1 block: PubChem AID 1565 | Phosphoethanolamine/phosphocholine phosphatase (Homo sapiens), Q8TCT1 | recombinant PHOSPHO1, absorbance phosphatase assay | 290,000 compounds, 1.1% hits | inhibition, % at 13.3 µM; in the data active = inhibition above about 60%
HKDC1 inh: HKDC1 hexokinase inhibitors, primary screen, biochemical, fluorescence, uHTS. Q2TB90. recombinant HKDC1, G6PDH/diaphorase resazurin coupled fluorescence. inhibition, % at 20 µM. 340,000 compounds, 0.16% hits. AID 493160, 2011;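 active = inhibition above about 35% when tested at 20 µM, limit read from the data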
Target sequence (Q2TB90 whole entry, looked up): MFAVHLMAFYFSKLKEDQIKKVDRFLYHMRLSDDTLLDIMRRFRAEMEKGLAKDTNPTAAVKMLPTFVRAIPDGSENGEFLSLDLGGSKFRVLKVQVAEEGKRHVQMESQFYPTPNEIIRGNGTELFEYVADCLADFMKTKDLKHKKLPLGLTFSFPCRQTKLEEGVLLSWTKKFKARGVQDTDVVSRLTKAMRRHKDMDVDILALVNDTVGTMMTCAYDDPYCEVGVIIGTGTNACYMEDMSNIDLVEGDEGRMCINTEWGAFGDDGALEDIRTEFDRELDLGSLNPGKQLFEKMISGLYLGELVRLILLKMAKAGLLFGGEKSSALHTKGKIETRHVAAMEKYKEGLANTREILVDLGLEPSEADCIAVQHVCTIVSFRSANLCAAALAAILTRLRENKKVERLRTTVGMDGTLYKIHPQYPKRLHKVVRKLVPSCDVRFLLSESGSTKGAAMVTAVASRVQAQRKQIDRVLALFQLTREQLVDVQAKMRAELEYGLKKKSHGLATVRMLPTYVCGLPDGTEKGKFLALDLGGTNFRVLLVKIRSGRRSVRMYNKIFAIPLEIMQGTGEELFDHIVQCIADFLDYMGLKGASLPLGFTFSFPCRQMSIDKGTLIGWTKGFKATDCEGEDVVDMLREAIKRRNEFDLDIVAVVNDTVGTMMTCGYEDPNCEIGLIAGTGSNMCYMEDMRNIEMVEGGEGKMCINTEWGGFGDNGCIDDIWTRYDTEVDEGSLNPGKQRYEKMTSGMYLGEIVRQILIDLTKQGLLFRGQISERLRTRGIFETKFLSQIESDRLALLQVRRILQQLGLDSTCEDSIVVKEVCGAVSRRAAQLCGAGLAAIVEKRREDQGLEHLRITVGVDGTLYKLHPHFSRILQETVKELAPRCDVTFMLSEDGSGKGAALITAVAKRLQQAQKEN
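System: Recombinant HKDC1 hexokinase | Amount: HKDC1 at 5 µg/mL | Reagent: Glucose with 1 mM ATP | Doses: Single 20 µM dose | Incubation: Reaction time 90 min, room temperature, protected from light | Signal: Coupled resazurin fluorescence, excitation 525 nm, emission 613 nm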
EP2 mod: EP2 receptor modulators, cAMP readout, primary screen, cell-based, HTRF cAMP, PGE2 stimulation; 260,000 compounds, 0.83% hits; EP2-expressing cells, cAMP HTRF FRET, PGE2 co-stimulation; Prostaglandin E2 receptor EP2 subtype (Homo sapiens), P43116; induction, % at 25 µM;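 active = compounds whose cAMP rise, as percent of the full-agonist control response, exceeds 60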;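 also: rat C6 glioma line stably carrying human EP2 under a CMV promoter; the protocol text gives 20 µM as final concentration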
A number is an active result; . = inactive; / = no result given; ! = repeats disagree. Only some compounds are listed: those with a hit (about 2.5% of all), similar ones and a draw of the others.

SMILES | PGE2 EP2 inh | PfGluPho inh | TbHK1 inh | PHOSPHO1 block | HKDC1 inh | EP2 mod
OCC1OC(n2ccc3c(NO)ncnc32)C(O)C1O (stereo not drawn) | / | . | / | / | . | /
Cc1cc2ccccc2nc1SCC(=O)NC(C)(C)C | . | / | / | / | / | 87
O=C(CSc1nc2ccccc2o1)N/N=C/c1ccc(O)c(O)c1 | . | . | . | . | . | .
CC1CCN(S(=O)(=O)c2ccc(N/N=C(/C#N)C(N)=O)cc2)CC1 | . | . | . | 76.7 | . | .
CCc1ccc2nc(-c3ccc(F)cc3)nc(SCC(=O)NC(C)C)c2c1 | . | / | / | / | / | .
CC(=O)c1cc(O)c2ccccc2c1O | . | . | . | . | 43.6 | .
Cc1nc2ccccc2nc1-c1ccc(N=[N+]([O-])c2ccc(-c3nc4ccccc4nc3C)cc2)cc1 | 53.6 | / | / | / | / | .
Cc1ccc(S(=O)(=O)N/N=C\c2ccc([N+](=O)[O-])o2)cc1C | / | . | / | . | . | /
Cc1cc2cc3c(cc2nc1SCC(=O)c1ccccc1)OCO3 | . | / | / | / | / | 70
Cc1cccc(C(c2c(C)nn(-c3ccccc3)c2N)c2c(C)nn(-c3ccccc3)c2N)c1 | . | . | . | 97 | . | .
Clc1ccccc1-c1nn2c(-c3ccncc3)nnc2s1 | . | . | . | 72 | . | .
CCOc1cc(/C=N/NC(=O)COc2ccc(C)cc2)ccc1OC(=O)c1cccs1 | . | . | . | 60.5 | . | .
C/C(Cn1cnc([N+](=O)[O-])n1)=N\NC(=O)c1ccccc1 | . | . | . | . | . | .
CC(C)[C@]1(Cl)CC[C@H]2[C@]3(C)CCC[C@@](C)(C(=O)O)[C@H]3C[C@@H](Cl)[C@]2(Cl)[C@H]1Cl | 47.6 | / | / | / | / | .
Nc1ccc(N2CCCC2)cc1 | 68 | / | / | / | / | .
Cc1cc(O)ccc1Nc1nc2ccccc2nc1Nc1ccc(O)cc1C | . | . | . | 97.1 | . | .
O=C1ON=C(c2ccccc2)/C1=C\c1ccco1 | . | . | . | . | . | .
CCC(=O)Nc1nnc(SCC(=O)Nc2ccc(Br)cc2Cl)s1 | . | / | / | / | / | .
CN1[C@@H](C(=O)Nc2cccnc2)C[C@@H](c2cccs2)NS1(=O)=O | / | / | / | / | / | .
CCN(CC)c1ncnc2scc(C3COc4ccccc4O3)c12 (stereo not drawn) | . | . | . | . | . | 64
CC(C(=O)NCC(=O)Nc1ccc(F)c(F)c1F)N1CCN(Cc2ccc(C#N)cc2)CC1 (stereo not drawn) | / | . | / | / | . | /
Cc1ccc(-n2c(C)cc(/C([O-])=C(/C(=S)Nc3ccc(F)c(Cl)c3)[n+]3ccccc3)c2C)cc1 | . | . | . | 83.7 | . | .
Cc1nc(N)[nH]c(=O)c1CCCNS(=O)(=O)c1ccc([N+](=O)[O-])cc1 | / | . | / | / | . | /
CN(C)c1ccc(C(=O)c2ccc(O)cc2O)cc1 | . | . | . | . | . | .
CCc1cc2ccccc2nc1SCC(=O)Nc1nc(C)c(C)s1 | . | / | / | / | / | .
SMILES | PGE2 EP2 inh | PfGluPho inh | TbHK1 inh | PHOSPHO1 block | HKDC1 inh | EP2 mod
Cc1cc(C(=O)CSc2nnc(NCc3ccccc3)s2)c(C)n1C | . | . | . | 91 | . | .
O=C(O)c1cc2n(n1)C(C(F)(F)F)CC(c1ccccc1)N2 (stereo not drawn) | . | . | . | . | . | .
Cc1cccc2cc(CN(Cc3ccccc3)S(=O)(=O)c3cccc4nsnc34)c(=O)[nH]c12 | . | / | / | / | / | .
CCN(CC)S(=O)(=O)c1cccc(-c2n[nH]c(=S)n2/N=C/c2ccc(OC)cc2)c1 | . | . | . | 83 | . | .
COc1cccc(-c2csc(N3CCN(C(=O)Nc4ccc(Cl)cc4)CC3)n2)c1 | . | . | . | 64.2 | . | .
O=C(c1cccs1)N1CCC[C@H]1[C@H](O)c1nc2ccccc2s1 | . | / | / | / | / | .
c1ccc(-n2nnc3c(N4CCOCC4)ncnc32)cc1 | . | . | . | 68 | . | .
COc1ccc(Cc2ccccc2C(=O)O)cc1 | / | . | / | / | . | /
CCOC(=O)c1cc2c(ccn2C)n1Cc1ccccc1C | . | . | . | . | . | 62
CC1CC(C)(C)CC2(C1)NC(=S)N(c1ccccc1)N2 (stereo not drawn) | . | . | . | 97.9 | . | .
O=C(NC(=S)Nc1ccc2cn[nH]c2c1)c1ccccc1 | . | . | . | . | . | .
COc1ccc(NC(=O)c2ccc(-n3cccn3)c([N+](=O)[O-])c2)cc1 | . | . | . | . | . | .
CCOC(=O)c1c(C)[nH]c(C)c1C(=O)CSc1nnc(-c2ccncc2)n1C | / | . | . | 81 | . | .
COc1ccccc1C1(O)CCN(Cc2cn[nH]c2-c2cccs2)CC1 | . | / | / | / | / | .
CCC1(C)Cc2c(sc3c2c2ncnn2c2nnc(SCC(=O)NCc4ccco4)n32)CO1 (stereo not drawn) | . | . | . | 65.4 | . | .
CCNC(=S)N(CCc1cccc(C)c1)Cc1cc2cc3c(cc2[nH]c1=O)OCO3 | . | / | / | / | / | .
C[C@@H](Cn1nnc2ccccc21)NC(=O)c1cccs1 | . | / | / | / | / | .
Cc1ccc2cc(C)c(SCC(=O)N3CCCC(C)C3)nc2c1 (stereo not drawn) | . | / | / | / | / | 62
CCC(=O)Nc1ccc(C(=O)CSc2nnc(-c3ccc(O)cc3)n2CC2CCCO2)cc1 (stereo not drawn) | . | . | . | . | . | .
CC(=O)Nc1ccc(S(=O)(=O)Nc2cccc3cccnc23)cc1 | / | . | / | . | . | /
O=C(N/N=C/c1ccc(O)cc1)c1ccc(NC(=O)c2ccccc2Br)cc1 | . | . | . | . | . | .
CCOC(=O)C(C)Sc1nc(-c2ccccc2)ccc1C#N (stereo not drawn) | . | / | / | / | / | 62
CC1(C)Cc2c(c(N3CCCC3)[nH]c(=S)c2C#N)CO1 | / | / | . | 67 | / | .

Screens: PubChem, several laboratories
